# Source: ChEMBL document CHEMBL1125607, “Novel gonadotropin-releasing hormone antagonists: peptides incorporating modified N omega-cyanoguanidino moieties” (J Med Chem, 1991)
# Calls of active or inactive are those of the source. The calls are words filed in the database; no cut-off is given here.
# Assays:
# [1] = test system: Rattus norvegicus; assay: Potency (1 mg/rat) using anti-ovulatory assay, expressed as rat ovulating/total number of treated rats measured after sc administration; 6/6; format: functional, organism-based
# [2] = test system: Rattus norvegicus; assay: Potency (2.5 mg/rat) using anti-ovulatory assay, expressed as rat ovulating/total number of treated rats measured after sc administration; 1/8; format: functional, organism-based
# [3] = molecular target: Gonadotropin-releasing hormone receptor (Rattus norvegicus) (UniProt P30969); assay: Antagonist potency at GnRH receptor relative to a standard ([Ac-delta3Pro, DFpa2, DTrp3,6]GnRH).
# [4] = molecular target: T1, Gonadotropin-releasing hormone receptor (Rattus norvegicus, UniProt P30969); assay: In vitro binding affinity of Gonadotropin-releasing hormone antagonist was measured in rat pituitary cell membranes; set-up: species or system Pituitary gland cell, Membrane
# T1 sequence (P30969 whole entry): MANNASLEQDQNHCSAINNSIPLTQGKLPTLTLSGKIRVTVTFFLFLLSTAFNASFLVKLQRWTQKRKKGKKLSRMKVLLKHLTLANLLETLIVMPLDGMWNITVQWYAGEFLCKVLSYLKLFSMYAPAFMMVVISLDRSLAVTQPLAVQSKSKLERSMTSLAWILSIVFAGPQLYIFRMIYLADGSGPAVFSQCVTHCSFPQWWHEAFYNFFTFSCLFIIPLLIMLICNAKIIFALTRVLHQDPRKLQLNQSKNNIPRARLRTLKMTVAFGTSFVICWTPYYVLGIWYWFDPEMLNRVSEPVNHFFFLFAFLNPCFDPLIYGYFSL
# How it was run: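 Displacement binding on pituitary cell membranes with [DAla6,NMe-Leu7,Pro9-NHEt]GnRH as standard; analogue KD values calculated from potencies relative to that standard derived from displacement data.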
# [5] = test system: Rattus norvegicus; assay: Potency (1 mg/rat) using anti-ovulatory assay, expressed as rat ovulating/total number of treated rats measured after sc administration; 5/8; format: functional, organism-based
# [6] = test system: Rattus norvegicus; assay: Potency (2.5 mg/rat) using anti-ovulatory assay, expressed as rat ovulating/total number of treated rats measured after sc administration; 0/8; format: functional, organism-based
# [7] = test system: Rattus norvegicus; assay: Potency (2.5 mg/rat) using anti-ovulatory assay, expressed as rat ovulating/total number of treated rats measured after sc administration; 7/9; format: functional, organism-based
# [8] = test system: Rattus norvegicus; assay: Potency (5 mg/rat) using anti-ovulatory assay, expressed as rat ovulating/total number of treated rats measured after sc administration; 2/5; format: functional, organism-based
# [9] = test system: Rattus norvegicus; assay: Potency (10 mg/rat) using anti-ovulatory assay, expressed as rat ovulating/total number of treated rats measured after sc administration; 0/6; format: functional, organism-based
# [10] = organism: Rattus norvegicus; assay: In vitro histamine release by rat mast cells.; details: read-out: ED50 (the source's name)
# [11] = test system: Rattus norvegicus; assay: Potency (2.5 mg/rat) using anti-ovulatory assay, expressed as rat ovulating/total number of treated rats measured after sc administration; 5/9; format: functional, organism-based
# [12] = test system: Rattus norvegicus; assay: Potency (2.5 mg/rat) using anti-ovulatory assay, expressed as rat ovulating/total number of treated rats measured after sc administration; 2/9; format: functional, organism-based
# [13] = test system: Rattus norvegicus; assay: Potency (10 mg/rat) using anti-ovulatory assay, expressed as rat ovulating/total number of treated rats measured after sc administration; 4/4; format: functional, organism-based
# [14] = test system: Rattus norvegicus; assay: Potency (5 mg/rat) using anti-ovulatory assay, expressed as rat ovulating/total number of treated rats measured after sc administration; 1/6; format: functional, organism-based
# [15] = test system: Rattus norvegicus; assay: Potency (2.5 mg/rat) using anti-ovulatory assay, expressed as rat ovulating/total number of treated rats measured after sc administration; 5/6; format: functional, organism-based
# [16] = test system: Rattus norvegicus; assay: Potency (1 mg/rat) using anti-ovulatory assay, expressed as rat ovulating/total number of treated rats measured after sc administration; 2/8; format: functional, organism-based
# [17] = test system: Rattus norvegicus; assay: Potency (0.5 mg/rat) using anti-ovulatory assay, expressed as rat ovulating/total number of treated rats measured after sc administration; 7/7; format: functional, organism-based
# [18] = test system: Rattus norvegicus; assay: Potency (5 mg/rat) using anti-ovulatory assay, expressed as rat ovulating/total number of treated rats measured after sc administration; 0/7; format: functional, organism-based
# [19] = test system: Rattus norvegicus; assay: Potency (2.5 mg/rat) using anti-ovulatory assay, expressed as rat ovulating/total number of treated rats measured after sc administration; 7/7; format: functional, organism-based
compound,measurement,setting,value
CC(C)C[C@H](NC(=O)[C@@H](CCCCNc1n[nH]c(N)n1)NC(=O)[C@H](Cc1ccc(O)cc1)NC(=O)[C@H](CO)NC(=O)[C@H](CCCCNc1n[nH]c(N)n1)NC(=O)[C@H](Cc1c[nH]cn1)NC(=O)[C@@H]1CCC(=O)N1)C(=O)N[C@@H](CCCCNC(C)C)C(=O)N1CCC[C@H]1C(=O)N[C@H](C)C(N)=O,Activity,[1],inactive
same,Activity,[2],Active
same,Relative potency,[3],0.6
CCCC/N=C(\NC#N)NCCC[C@H](NC(=O)[C@H](CO)NC(=O)[C@H](Cc1c[nH]c2ccccc12)NC(=O)[C@H](Cc1c[nH]cn1)NC(=O)[C@@H]1CCC(=O)N1)C(=O)N[C@H](CCCN/C(=N/CCCC)NC#N)C(=O)N[C@@H](CC(C)C)C(=O)N[C@@H](CCCCNC(C)C)C(=O)N1CCC[C@H]1C(=O)N[C@H](C)C(N)=O,Kd,[4],2.1 nM
same,Activity,[5],Weak activity
same,Activity,[6],Active
same,Relative potency,[3],1
CC(C)C[C@H](NC(=O)[C@@H](CCCC/N=C(\NC#N)NC1CCCCC1)NC(=O)[C@H](CCCC/N=C(\NC#N)NC1CCCCC1)NC(=O)[C@H](CO)NC(=O)[C@H](Cc1c[nH]c2ccccc12)NC(=O)[C@H](Cc1c[nH]cn1)NC(=O)[C@@H]1CCC(=O)N1)C(=O)N[C@@H](CCCCNC(C)C)C(=O)N1CCC[C@H]1C(=O)N[C@H](C)C(N)=O,Activity,[7],inactive
same,Relative potency,[3],0.42
CC(C)C[C@H](NC(=O)[C@@H](CCCN=C(N)N)NC(=O)[C@H](Cc1ccc(O)cc1)NC(=O)[C@H](CO)NC(=O)[C@@H](CCCCNc1n[nH]c(N)n1)NC(=O)[C@H](Cc1c[nH]cn1)NC(=O)[C@@H]1CCC(=O)N1)C(=O)N[C@@H](CCCCNC(C)C)C(=O)N1CCC[C@H]1C(=O)N[C@H](C)C(N)=O,Activity,[8],Weak activity
same,Activity,[9],Active
same,EC50,[10],9.5 µg/mL
same,Relative potency,[3],0.3
CCCC/N=C(\NC#N)NCCCC[C@H](NC(=O)[C@H](Cc1c[nH]cn1)NC(=O)[C@@H]1CCC(=O)N1)C(=O)N[C@@H](CO)C(=O)N[C@@H](Cc1ccc(O)cc1)C(=O)N[C@H](CCCCN/C(=N/CCCC)NC#N)C(=O)N[C@@H](CC(C)C)C(=O)N[C@@H](CCCCNC(C)C)C(=O)N1CCC[C@H]1C(=O)N[C@H](C)C(N)=O,Activity,[11],Weak activity
same,Relative potency,[3],1.4
CC(C)C[C@H](NC(=O)[C@@H](CCC/N=C(\NC#N)NCc1ccccn1)NC(=O)[C@H](CCC/N=C(\NC#N)NCc1ccccn1)NC(=O)[C@H](CO)NC(=O)[C@H](Cc1c[nH]c2ccccc12)NC(=O)[C@H](Cc1c[nH]cn1)NC(=O)[C@@H]1CCC(=O)N1)C(=O)N[C@@H](CCCCNC(C)C)C(=O)N1CCC[C@H]1C(=O)N[C@H](C)C(N)=O,Kd,[4],0.41 nM
same,Activity,[12],Active
same,Relative potency,[3],0.9
CC(C)C[C@H](NC(=O)[C@@H](Cc1cccnc1)NC(=O)[C@H](Cc1ccc(O)cc1)NC(=O)[C@H](CO)NC(=O)[C@H](Cc1ccc(Nc2n[nH]c(N)n2)cc1)NC(=O)[C@H](Cc1c[nH]cn1)NC(=O)[C@@H]1CCC(=O)N1)C(=O)N[C@@H](CCCCNC(C)C)C(=O)N1CCC[C@H]1C(=O)N[C@H](C)C(N)=O,Activity,[13],inactive
same,Relative potency,[3],0.06
CCCC/N=C(\NC#N)NCCCC[C@H](NC(=O)[C@H](CC(C)C)NC(=O)[C@@H](CCCN=C(N)N)NC(=O)[C@H](Cc1ccc(O)cc1)NC(=O)[C@H](CO)NC(=O)[C@@H](Cc1cccnc1)NC(=O)[C@H](Cc1c[nH]cn1)NC(=O)[C@@H]1CCC(=O)N1)C(=O)N1CCC[C@H]1C(=O)N[C@H](C)C(N)=O,Kd,[4]; pituitary gland cell,1 nM
same,Activity,[14],Active
same,Activity,[15],inactive
same,EC50,[10],3.5 µg/mL
same,Relative potency,[3],1.2
CCCC/N=C(\NC#N)NCCCC[C@@H](NC(=O)[C@H](Cc1c[nH]cn1)NC(=O)[C@@H]1CCC(=O)N1)C(=O)N[C@@H](CO)C(=O)N[C@@H](Cc1ccc(O)cc1)C(=O)N[C@H](CCCN=C(N)N)C(=O)N[C@@H](CC(C)C)C(=O)N[C@@H](CCCCNC(C)C)C(=O)N1CCC[C@H]1C(=O)N[C@H](C)C(N)=O,Kd,[4],1.2 nM
same,Activity,[16],Active
same,Activity,[17],inactive
same,EC50,[10],6 µg/mL
same,Relative potency,[3],1.4
CCCC/N=C(/NCCCC[C@H](NC(=O)[C@H](CC(C)C)NC(=O)[C@@H](CCCCNC(=O)c1cccnc1)NC(=O)[C@H](CCCCNC(=O)c1cccnc1)NC(=O)[C@H](CO)NC(=O)[C@H](Cc1c[nH]c2ccccc12)NC(=O)[C@H](Cc1c[nH]cn1)NC(=O)[C@@H]1CCC(=O)N1)C(=O)N1CCC[C@H]1C(=O)N[C@H](C)C(N)=O)NC(N)=O,Kd,[4],0.11 nM
same,Activity,[18],Active
same,Activity,[19],inactive
